Jurkat NFkB inh = inhibitors of the PMA/ionomycin-induced NF-kB reporter in Jurkat cells | PMA/ionomycin-induced NF-kB luciferase reporter, luminescence | inhibition, % at 4 µM | 0.53% of 330,000 active; in the data active = inhibition above about 50%
Mdm2-MdmX inh = human Mdm2/MdmX binding inhibition. O15151+Q00987. SaOS-2 split-luciferase Mdm2/MdmX complementation, luminescence. inhibition, % at 8 µM. 3% of 330,000 active. AID 485346;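 active = inhibition of at least 50% at 8 µM in the primary screen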
Target sequence (O15151 whole entry, looked up): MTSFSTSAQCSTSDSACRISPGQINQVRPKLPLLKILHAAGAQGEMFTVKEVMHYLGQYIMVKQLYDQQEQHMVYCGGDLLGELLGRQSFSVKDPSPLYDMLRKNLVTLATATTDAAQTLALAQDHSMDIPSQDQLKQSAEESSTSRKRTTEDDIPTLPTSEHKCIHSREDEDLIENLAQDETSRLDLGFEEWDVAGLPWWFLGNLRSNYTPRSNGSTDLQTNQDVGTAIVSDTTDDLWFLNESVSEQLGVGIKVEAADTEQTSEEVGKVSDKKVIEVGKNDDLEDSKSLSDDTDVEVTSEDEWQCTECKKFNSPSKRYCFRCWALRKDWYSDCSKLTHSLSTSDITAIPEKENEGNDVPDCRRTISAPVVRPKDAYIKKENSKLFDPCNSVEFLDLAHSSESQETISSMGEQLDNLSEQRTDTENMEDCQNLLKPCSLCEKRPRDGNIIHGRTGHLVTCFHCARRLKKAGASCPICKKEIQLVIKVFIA
Target sequence (Q00987 whole entry, looked up): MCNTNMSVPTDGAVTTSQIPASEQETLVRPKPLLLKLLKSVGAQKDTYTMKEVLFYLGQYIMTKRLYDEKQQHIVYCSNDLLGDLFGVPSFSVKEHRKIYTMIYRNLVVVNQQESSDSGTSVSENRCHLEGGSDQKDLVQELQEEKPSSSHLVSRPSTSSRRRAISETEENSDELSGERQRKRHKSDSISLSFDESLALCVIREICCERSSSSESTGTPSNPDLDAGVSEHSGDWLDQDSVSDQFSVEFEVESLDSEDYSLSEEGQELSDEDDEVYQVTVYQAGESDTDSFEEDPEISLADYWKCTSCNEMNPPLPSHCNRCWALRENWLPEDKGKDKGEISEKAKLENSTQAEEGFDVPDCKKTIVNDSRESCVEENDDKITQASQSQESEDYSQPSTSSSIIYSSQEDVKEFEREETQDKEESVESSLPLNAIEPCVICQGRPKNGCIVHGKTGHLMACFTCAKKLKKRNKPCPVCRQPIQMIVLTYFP
IMP-1 inhibitor = inhibitors of Pseudomonas aeruginosa IMP-1 metallo-beta-lactamase; purified IMP-1, nitrocefin hydrolysis, epi-absorbance fluorescence; inhibition, % at 5.6 µM; 0.45% of 290,000 active; AID 1556;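 active = inhibition above the mean plus 3 SD of all compounds in the same screening run, cut at about 4.5% in these data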;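 note: 0% = IMP-1 with DMSO and 100% = DMSO wells lacking enzyme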
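System: Purified IMP-1 | Read-out basis: Percent enzyme inhibition | Controls: IMP-1 with DMSO as 0%, enzyme-free DMSO as 100% | Replicates: One well per compound | Doses: 5.6 µM nominal single concentration | Detection: Epi-absorbance fluorescence, 480 nm excitation, 530 nm emission | Incubation: 25 °C, 15 min preincubation, 25 min reaction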
VIM-2 inhibitor = inhibitors of Pseudomonas aeruginosa VIM-2 metallo-beta-lactamase; purified VIM-2, nitrocefin hydrolysis, epi-absorbance fluorescence; inhibition, % at 5.6 µM; 0.89% of 290,000 active;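 active = inhibition above the mean of all tested compounds plus 3 SD, cutoff set per screening run, cut at about 7.5% in these data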;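 note: red hydrolysis product quenches plate fluorescence so inhibitors raise well fluorescence; 0% = enzyme with DMSO and 100% = DMSO without enzyme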
aSyn 5UTR inh = MLPCN primary screen, SNCA 5' untranslated region. alpha-synuclein 5'UTR reporter, inhibitor activity. inhibition, % (tested at 7.5 µM). 0.82% of 300,000 active; in the data active = inhibition above about 60%;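 note: H4 neuroglioblastoma cells stably carrying SNCA 5'UTR luciferase fusion; 0% = DMSO wells and 100% = positive control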
697 NFkB inh = inhibitors of the PMA/ionomycin-induced NF-kB reporter in 697 B cells; AID 435022; inhibition, % at 4 µM; 697 B-cell NF-kB luciferase reporter, 16 h; 0.33% of 330,000 active; in the data active = inhibition above about 35%
Mdm2 MdmX conf = confirmation of human Mdm2/MdmX interaction inhibitors. shares compounds with Mdm2-MdmX inh. Mdm2-MdmX binding, luminescent assay. inhibition, % at 8 µM. 55% of 10,000 active; in the data active = inhibition above about 40%
Full FLuc ctr = full-length luciferase inhibition in Mdm2/MdmX counter-screen; 77% of 6,200 active; inhibition, % at 8 µM; shares compounds with Mdm2-MdmX inh; SaOS-2 full-length luciferase counterscreen, luminescence;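 active = mean inhibition at 8 µM reaching about 37%, which flags the compound as non-specific, limit read from the data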;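 note: p53-null SaOS-2 cells with luciferase driven by a doxycycline-inducible promoter; compound on cells about two nights before reading with doxycycline added after day one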
Numbers without * were called inactive; ? = inconclusive; / = not tested or not shown. Shown are actives, neighbours in structure and some others; about 4.7% of the full set was active somewhere.

SMILES	Jurkat NFkB inh	Mdm2-MdmX inh	IMP-1 inhibitor	VIM-2 inhibitor	aSyn 5UTR inh	697 NFkB inh	Mdm2 MdmX conf	Full FLuc ctr
CC[C@@]1(C(=O)OC)N[C@H](CN(C)C(=O)Nc2ccc(C(F)(F)F)cc2)[C@@H]2C(=O)N(Cc3ccccc3)C(=O)[C@@H]21	-6	84*	/	/	/	-4	81*	32
Cc1nc2cc(NC(=O)CS(=O)(=O)c3ccc(F)cc3)ccc2s1	7	-49	/	/	-21	-39	/	/
O=C(Nc1ccc(N2CCCC2=O)cc1)c1cccc(F)c1	-93	-54	-1	0	-98	-104	/	/
COc1ccc(-c2cccc(C3CC=CC4C3C(=O)N(Cc3ccccc3)C4c3ccc4ccccc4c3)c2)cc1 (configuration not stated)	7	29	/	/	-1	-67	/	/
CS(=O)(=O)c1ccc(C(=O)Nc2nc(-c3ccco3)c(-c3ccco3)s2)cc1	-6	14	/	/	/	-34	/	/
O=C(Nc1ccccc1N1CCN(C(=O)c2ccc(Cl)cc2)CC1)c1ccc([N+](=O)[O-])o1	18	55*	-3	-3	-30	-15	33	/
COC(=O)c1ccc(NC(=O)Nc2ccc([N+](=O)[O-])cc2)cc1	-8	59*	1	2	-18	2	43*	85*
COc1cc(NC(=O)c2cccc3c2C(=O)N(Cc2cccnc2)C3)cc(OC)c1OC	-5	52*	-2	6	29	26	48*	95*
COc1cc2c(C#N)c(N3CCN(c4ccccc4OC)CC3)nc(N)c2c(N)n1	-13	75*	-4	-1	26	-20	30	/
Cc1c(OCC(=O)N2C[C@H]3C[C@@H](C2)c2cccc(=O)n2C3)ccc2c3c(c(=O)oc12)CCCC3	13	8	-3	6	-5	34	/	/
CCCn1c(NC(=S)Nc2ccccc2)nc2ccccc21	-3	52*	-2	-3	-59	-23	39	/
Cn1nnnc1Sc1ncnc2scc(-c3ccc(Br)cc3)c12	6	99*	/	/	/	-79	100*	53*
CCc1ccccc1NC(=O)CCS(=O)(=O)c1ccc(C)cc1	-13	-9	-4	-4	-2	-3	/	/
COc1cc(OC)cc(C(=O)Nc2cccc3cccnc23)c1	-2	12	0	-1	-25	-10	/	/
COc1ccc(Nc2nc(-c3ccccc3)nc3ccccc23)cc1S(=O)(=O)N1CCOCC1	21	79*	-3	0	5	22	77*	63*
Cc1nn(-c2ccccc2)c(C)c1C(=O)NCc1ccccc1F	13	-24	-3	-2	1	-11	/	/
CCCCc1nnc(NC(=O)CCS(=O)(=O)c2ccc(C)cc2)s1	2	57*	/	/	/	6	-5	/
Cc1cc(=O)oc2cc(OCc3ccc(C(=O)OCC(=O)N(C)C4CCS(=O)(=O)C4)cc3)ccc12 (configuration not stated)	-9	1	-4	-2	-26	-1	/	/
CCN(c1ccccc1)S(=O)(=O)c1csc(C(N)=O)c1	-6	-2	0	-3	2	12	/	/
CCCC(=O)N(Cc1cccnc1)c1nc2c(OC)ccc(Cl)c2s1	9	17	0	1	4	-14	/	/
O=S(=O)(c1ccccc1OC(F)(F)F)N1CCN(c2ccnc3cc(Cl)ccc23)CC1	10	59*	1	-2	5	-31	28	/
COc1ccccc1C(=O)NCCC(=O)Nc1cccc(S(=O)(=O)N2CCCC2)c1	-13	27	/	/	/	5	/	/
COc1ccc(Cn2cnc3c(N)c(C)c(C)cc32)cc1	-8	6	-4	-6	24	-7	/	/
COC(=O)c1sccc1NC(=O)/C=C/c1ccc(Cl)cc1Cl	-82	56*	-3	-2	-206	-27	-52	/
COC(=O)c1cc(=O)n(Cc2ccc3c(c2)OCO3)c(=Nc2ccccc2)s1	3	36	-3	0	10	6	/	/
SMILES	Jurkat NFkB inh	Mdm2-MdmX inh	IMP-1 inhibitor	VIM-2 inhibitor	aSyn 5UTR inh	697 NFkB inh	Mdm2 MdmX conf	Full FLuc ctr
Cc1nc(NC(=O)c2ccc3c(c2)OCO3)ccc1Br	-114	-170	0	-1	-140	-109	/	/
O=C(Nc1ccc(OCC(F)(F)C(F)F)c(C(F)(F)F)c1)c1ccc(Cl)cc1	7	92*	-1	-1	-19	6	85*	34
CCOC(=O)c1c(CSc2nc(C)cc(C)c2C#N)n(C)c2cc(Br)c(OC(C)=O)cc12	5	72*	-1	-1	41	-24	23	/
CCOC(=O)c1ccc(NC(=O)Nc2cc(C)cc(C)n2)cc1	-3	50*	-2	-2	1	-3	0	/
CCOC(=O)Nc1ccc2c(c1)OCO2	-30	-58	-2	-5	-44	-54	/	/
CCOC(=O)c1sc(=NC(=O)c2cccc(Br)c2)n(C)c1C	-111	-63	-3	-1	-188	-84	/	/
COc1ccc(C2Nc3ccc4ccccc4c3-c3c2c(=O)oc2ccccc32)cc1 (configuration not stated)	2	79*	-9	-3	-4	-7	21	/
Cc1ccccc1-c1nnn(Cc2cccc(S(=O)(=O)N3CCOCC3)c2)n1	2	8	/	/	/	8	/	/
Cn1nc(-c2ccc(N3CCCCC3)c(NC(=O)c3ccco3)c2)c2ccccc2c1=O	12	88*	-5	-3	67*	28	44*	41*
COCCNc1c2c(nc3c(-c4ccccc4)c(C)nn13)CCC2	-6	14	-3	6	/	-2	/	/
Cn1c(SCC(=O)Nc2cccc(Br)c2)nnc1-c1cc2ccccc2o1	-7	63*	-3	-4	-38	7	-19	/
COc1cc(CNC(C)c2ccccc2)cc(Br)c1OCc1ccc(F)cc1 (configuration not stated)	7	60*	-3	-2	?	13	63*	75*
C=CCn1cc(CN2CCC(C(=O)Nc3cccc(-c4cccc(F)c4)c3)CC2)c(C)n1	10	51*	-2	0	-1	-13	31	/
CC(C(=O)c1ccccc1)[n+]1cccc(Br)c1 (configuration not stated)	-6	22	-2	-1	-32	21	/	/
Cc1cc(=O)[nH]c(N/N=C/c2ccccn2)n1	-7	80*	-1	-1	74*	-97	78*	59*
CCc1nn(C(CC)C(=O)NCc2cccc(OC)c2)c(=O)c2cc3occc3n12 (configuration not stated)	-4	21	-1	-7	5	12	/	/
CCCn1c(NC(=O)c2cccc(S(=O)(=O)N3CCCC3)c2)nc2ccccc21	25	93*	-3	-2	53	-140	76*	57*

Compound activity (PubChem)
